Screening results (PubChem BioAssay)
bIAP inhibitor – intestinal alkaline phosphatase (bovine) inhibition; inhibition, % at 20 µM; 190,000 tested, under 10 active; purified bovine IAP, CDP-star luminescence, 30 min; AID 1019;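 active = over 50% inhibition of intestinal alkaline phosphatase at 20 µM in the single-dose screen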
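Assay system – bovine IAP enzyme · Quantity – bovine IAP at 1/65,000,000 final dilution · Detection – CDP-star luminescence signal · Times – 30 min reaction at room temperature · Also added – CDP-star substrate at 30 µM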
mIAP act – mouse IAP activation | 330,000 compounds, 0.24% hits | AID 2805 | activation factor at 10 µM | muIAP, CDP-Star luminescence, 30 min; stronger effect = higher value; 1 = vehicle-only enzyme signal, 0 = enzyme-free wells;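 active = activation factor of at least 2 at 20 µM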
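Assay system: mouse IAP enzyme / Compound: DMSO-dissolved test compounds / Timing: 30 min, room temperature / Measured by: luminescence from enzymatic CDP-Star hydrolysis / Control set: DMSO-only wells, enzyme-free buffer wells as negative control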
hIAP block – human IAP inhibition. P09923. purified IAP, CDP-Star luminescence, 30 min. inhibition, % at 10 µM. 330,000 compounds, 0.12% hits;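 active = inhibition reaching a set limit with compound at 10 µM in the primary screen, cut at about 35% in these data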;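 note: plate controls were DMSO wells with enzyme for no effect and no-enzyme buffer wells for full effect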
Target sequence (P09923 whole entry, looked up): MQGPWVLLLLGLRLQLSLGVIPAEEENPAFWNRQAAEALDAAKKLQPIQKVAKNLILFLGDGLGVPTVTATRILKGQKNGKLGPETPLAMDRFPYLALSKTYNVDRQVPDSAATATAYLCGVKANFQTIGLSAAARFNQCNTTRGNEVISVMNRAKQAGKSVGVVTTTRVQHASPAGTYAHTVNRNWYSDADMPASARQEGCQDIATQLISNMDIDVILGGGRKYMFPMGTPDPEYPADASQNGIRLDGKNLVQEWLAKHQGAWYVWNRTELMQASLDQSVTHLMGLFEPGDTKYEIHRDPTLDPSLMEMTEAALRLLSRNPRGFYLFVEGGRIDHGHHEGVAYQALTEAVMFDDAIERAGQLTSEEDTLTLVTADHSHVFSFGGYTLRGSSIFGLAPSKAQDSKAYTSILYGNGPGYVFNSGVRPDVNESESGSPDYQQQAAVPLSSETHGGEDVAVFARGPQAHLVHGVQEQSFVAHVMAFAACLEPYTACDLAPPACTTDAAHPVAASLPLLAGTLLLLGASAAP
hIAP activ – increases human intestinal alkaline phosphatase activity; P09923; purified human IAP, CDP-Star luminescence, 30 min; stronger effect = higher value; 1 = vehicle-only enzyme, 0 = enzyme-free background; activation factor at 10 µM; 330,000 compounds, 0.16% hits; AID 2524;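 active = activation factor of the enzyme at least 2-fold when tested at 20 µM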
bIAP activator – increases bovine intestinal alkaline phosphatase activity. activation factor at 20 µM. 200,000 compounds, 0.17% hits. purified bovine IAP, CDP-star luminescence, 30 min; stronger effect = higher value; fold of DMSO-control signal, blank-subtracted. AID 1016;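 active = activation factor of 2 or more at 20 µM, a signal rise over negative controls twice the positive control's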
mIAP block – mouse IAP inhibition; purified mouse IAP, CDP-Star luminescence, 30 min; inhibition, % at 10 µM; 330,000 compounds, 0.2% hits; AID 2806;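 active = inhibition of at least 40% at 10 µM in the primary screen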;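 note: plate controls were DMSO with enzyme for no effect and no enzyme wells for full effect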
mIAP inh conf – mouse IAP inhibition confirmation; shares compounds with mIAP block; purified mouse IAP, CDP-Star luminescence, 30 min; inhibition, % at 10 µM; 11,000 compounds, 4.7% hits; AID 434971;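 active = inhibition of at least 40% at 10 µM in either of the two replicates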;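 note: plate controls were DMSO wells with enzyme for no effect and buffer wells lacking enzyme for full effect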
* marks the source's active call; other numbers are inactive results; nt = no result shown. An excerpt weighted towards active compounds, which were near 0.72% of everything screened.

SMILES	bIAP inhibitor	mIAP act	hIAP block	hIAP activ	bIAP activator	mIAP block	mIAP inh conf
Cc1nc2ccccc2c(=O)n1/N=C/c1ccc(O)c(O)c1O	nt	0.433	0.7	0.993	nt	56.7*	80.6*
O=c1c(O)cccc2cc(O)c(O)c(O)c12	nt	0.392	-13.5	1.14	nt	60.8*	74.4*
O=C(Nc1ccccc1-c1ccccc1)NC1CC2CCCC(C1)N2Cc1ccc(F)cc1 (centres undefined)	-482.9	5.05*	-84.7	1.85	5.8*	-404.9	-269.7
O=c1cc(-c2ccc(O)cc2)oc2c(O)c(O)c(O)c(O)c12	nt	0.338	2.8	0.972	nt	66.2*	66.7*
CCCC1CCc2c(sc(NC(=O)OCC)c2C#N)C1 (centres undefined)	-1.1	0.834	5.2	0.948	1	16.6	nt
Cc1ccc(C2=NC(=O)/C(=C/c3cc(O)c(O)c(Br)c3)S2)cc1	29.0	0.474	14.0	0.86	0.7	52.6*	59.9*
CC(NC(=S)Nc1ccc(S(=O)(=O)N2CCOCC2)cc1)C1CC2CCC1C2 (centres undefined)	-9.6	4.02*	-45.4	1.45	1.1	-301.6	-145.0
Cc1ccc(NC(=O)c2cc(-c3cc(Cl)ccc3O)n[nH]2)cc1C	nt	1.03	-93.6	1.94	nt	-2.7	nt
COc1ccc(NC(=O)Nc2ccc3c(c2)N(C)C(=O)CS3)cc1Cl	-0.2	1.88	-13.2	1.13	1	-87.6	nt
C#CCOCCOCCOCCNc1nc(N2CCN(C(=O)CCCCCCCCCCNC(=O)Cn3cc(C[C@@H](C)O)nn3)CC2)nc(N2CCN(C(=O)CCCCCCCCCCNC(=O)[C@@H](CCSC)n3cc(CCO)nn3)CC2)n1	nt	2.84*	6.1	0.939	nt	-184.0	-96.8
O=C(NCc1csc2ccccc12)Nc1cc(Cl)cc(Cl)c1	nt	3.71*	4.0	0.96	nt	-270.8	-144.6
Oc1cc2c(cc1O)[C@H]1c3ccc(O)c(O)c3OC[C@@]1(O)C2	nt	0.397	7.8	0.922	nt	60.3*	53.1*
O=c1ccc2cc3c([nH]c4ccc(Br)cc43)oc-2c1O	1.6	0.524	25.2	0.748	1	47.6*	44.1*
CCOCC(=O)Nc1ccccc1C(=O)O	7.5	0.917	0.7	0.993	0.9	8.3	nt
CCCN(CCC)CC(O)CN1C(=O)NC(C)(C)C1=O (centres undefined)	14.9	0.931	19.3	0.807	0.9	6.9	nt
CN(CCO)c1ccc(C=NNc2ccc([N+](=O)[O-])cc2S(=O)(=O)Nc2ccccc2C(=O)O)cc1	nt	0.541	2.5	0.975	nt	45.9*	45.6*
CN1CCN(c2ccc([N+](=O)[O-])cc2NC(=O)c2cccs2)CC1	nt	1.05	24.8	0.752	nt	-5.0	nt
O=C(CCN1C(=O)/C(=C/c2ccco2)SC1=S)Nc1ccc(O)cc1C(=O)O	nt	0.313	-3.3	1.03	nt	68.7*	78.3*
NS(=O)(=O)c1ccc(N=Nc2c(=O)[nH]n3c(=O)c4c([nH]c23)CCCC4)cc1	nt	0.522	-66.2	1.66	0.5	47.8*	62.8*
COc1ccc(-c2noc(CCC(=O)NCC3CCCO3)n2)cc1OC (centres undefined)	nt	0.934	-9.7	1.1	nt	6.6	nt
CC1=C(C(=O)Nc2ccccc2)C(c2ccc(C)o2)n2c(s/c(=C\c3ccco3)c2=O)=N1 (centres undefined)	19.9	0.561	-17.7	1.18	0.8	43.9*	65.1*
COc1cccc(NC(=O)Nc2ccncc2)c1	-5.6	0.934	-20.8	1.21	1.1	6.6	nt
N#C/C(=C/c1ccco1)C(N)=S	nt	0.53	-15.4	1.15	nt	47.0*	56.5*
O=C(N/N=C/c1ccc(O)c(O)c1O)/C(=C/c1ccc([N+](=O)[O-])cc1)NC(=O)c1ccccc1	42.5	0.452	1.1	0.989	0.6	54.8*	59.5*
CC(/C=N/n1c(-c2ccco2)n[nH]c1=S)=C\c1ccco1	17.8	0.501	7.0	0.93	0.8	49.9*	51.7*
SMILES	bIAP inhibitor	mIAP act	hIAP block	hIAP activ	bIAP activator	mIAP block	mIAP inh conf
CCN(C(=O)C(C)N1C(=O)/C(=C/c2ccco2)SC1=S)C1CCS(=O)(=O)C1 (centres undefined)	nt	0.491	0.3	0.997	nt	50.9*	69.8*
O=C(COc1ccc(Cl)cc1)Nc1nnc(-c2ccco2)o1	-4.2	0.977	7.8	0.922	1	2.3	nt
Cc1ccccc1N(C(=O)c1snc(C(N)=O)c1N)C(C(=O)NCC1CCCO1)c1ccc(F)cc1 (centres undefined)	nt	1.01	-3.8	1.04	nt	-0.9	nt
Cc1nc(SCC(=O)Nc2ccc(OCc3ccccc3)cc2)n[nH]1	-3.2	0.934	-38.8	1.39	1	6.6	nt
COc1cc(/C=C(\C#N)C(=O)N2CCOCC2)cc(Br)c1O	-2.4	0.966	-16.2	1.16	1	3.4	nt
COc1ccc(O)c(N)c1	-11.4	0.592	26.5	0.735	1.1	40.8*	48.0*
CC(CN1C(C)CCCC1C)OC(=O)c1ccc(F)cc1 (centres undefined)	nt	0.918	1.0	0.989	nt	8.2	nt
Cc1cc(C)cc(NC(=O)Nc2cc(S(=O)(=O)N(C)C)ccc2C)c1	nt	4.88*	-2.5	1.02	nt	-387.8	-243.4
O=C(CSc1n[nH]c(-c2ccccc2F)n1)Nc1cc(F)ccc1F	nt	0.924	10.2	0.898	nt	7.6	nt
O=C(Nc1cccc2nsnc12)c1ccc(-c2cccc(Cl)c2)o1	10.0	0.975	6.8	0.932	0.9	2.5	nt
COc1ccc(C2CC(c3ccccc3Cl)=NN2c2ccc(S(N)(=O)=O)cc2)cc1 (centres undefined)	nt	2.21*	nt	nt	nt	-121.5	-117.8
O=C(Nc1cccc(Cl)c1)NC1CC2CCC(C1)N2Cc1ccco1 (centres undefined)	-2.2	1.15	-15.3	1.15	1	-14.8	nt
N#Cc1c(SCC(=O)Nc2nccs2)sc2c(O)cc(=O)[nH]c12	nt	0.525	5.3	0.947	nt	47.5*	63.3*
COc1cc(C2c3c(-c4ccccc4O)n[nH]c3C(=O)N2Cc2ccco2)cc(OC)c1OC (centres undefined)	nt	0.942	-92.3	1.92	nt	5.8	nt
C[C@@H]1O[C@@H](O[C@H]2[C@H](O)[C@@H](O)[C@H](Oc3c(-c4ccc(O)cc4)oc4cc(O)cc(O)c4c3=O)O[C@@H]2CO)[C@H](O)[C@H](O)[C@H]1O	nt	1.05	-3.8	1.04	nt	-5.4	nt
CN(C(=O)c1ccncc1)c1ccccc1	nt	1	-6.3	1.06	nt	-0.2	nt
COc1ccc(-n2nc(C(=O)N3CCC(N4CCCCC4)CC3)c3c4ccccc4n(C)c3c2=O)cc1	nt	0.963	-4.4	1.04	nt	3.7	nt
Cc1cc(Cn2nc(-c3ccccc3)cc2C(=O)NCc2cccc(C(F)(F)F)c2)on1	nt	3.29*	5.4	0.946	nt	-228.5	-124.8
O=c1oc2cc(Br)ccc2n1Cc1ccccc1	nt	0.943	0.1	0.999	nt	5.7	nt
CC(=O)Oc1cc2cccc(OC(C)=O)c(=O)c2c(OC(C)=O)c1OC(C)=O	-3.5	0.551	8.6	0.914	1	44.9*	49.2*
Cc1ccc(CN2CCSc3ccc(C(=O)NCCCN4CCN(C)CC4)cc32)cc1	nt	1.07	-34.7	1.35	nt	-6.7	nt
O=C(NC1CCN(C(=O)Nc2cccc(Cl)c2)CC1)C1CCCCC1	nt	1.09	-16.8	1.17	nt	-8.6	nt
